Screens from PubChem BioAssay.
Compounds with a hit are over-represented: about 3% of the library has one in this group of screens.
TRPC4 agonist: TRPC4 (mouse) channel activation | 310,000 compounds, 0.49% hits | B-score at 10 µM | HEK293 TRPC4beta/mu-opioid, Fluo4 calcium fluorescence; active compounds read high | Q9QUQ5;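 active = B-score above 5 SD of library B-scores, and initial fluorescence ratio not above library mean plus 5 SD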;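 also: positive B-score marks a calcium rise read as TRPC4 activation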
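Assay system: HEK293 cells stably co-expressing mouse TRPC4beta and mu-opioid receptor / Timing: Fluo4 dye loading 45 min at room temperature, 110 s recording / Signal: Fluo4 calcium-sensitive dye fluorescence, kinetic, 1 Hz baseline / Read-out: integrated baseline-normalised fluorescence ratio, converted to per-well B score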
TRPC6 inh: inhibitors of mouse TRPC6 channel; Q61143; HEK293-TRPC6, membrane potential dye, ACh-evoked depolarization; active compounds read low; B-score at 10 µM; 310,000 compounds, 1.1% hits; AID 2553;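 active = B-score under library mean minus 3 SD, initial fluorescence not abnormally high, positive integrated signal ratio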;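 also: B-score derived from integrated fluorescence ratio over the kinetic read; more negative B-score means stronger inhibition of depolarization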
TRPC4 block: blocks the mouse TRPC4 cation channel | Q9QUQ5 | HEK293 TRPC4beta/mu-opioid, DAMGO-evoked Fluo4 calcium flux; active compounds read low | B-score at 10 µM | 300,000 compounds, 0.39% hits | AID 2247;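 active = B-score over 3 SD under the library average, no early fluorescence shift, positive overall ratio signal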
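Assay system: TRPC4beta/mu-opioid receptor HEK293 cell line; compound dosing: single concentration per test compound; detection: Fluo4 Ca2+ flux fluorescence; evaluation: per-well B score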
TRPC4 PAM: allosteric potentiators of mouse TRPC4 channel. 310,000 compounds, 0.42% hits. HEK293 TRPC4beta/mu-opioid, DAMGO EC20, Fluo-4 Ca2+ flux; active compounds read high. B-score at 10 µM. Q9QUQ5;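 active = B-score of calcium response area above 5 SD of library B-scores, with initial fluorescence ratio within 5 SD of library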;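 also: B-score of integrated fluorescence ratio over time as area under calcium response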
Kir21 inh: blocks the mouse Kir2.1 inward-rectifier potassium channel. P35561. HEK293-Kir2.1, FluxOR thallium flux fluorescence; active compounds read low. B-score at 10 µM. 310,000 compounds, 0.85% hits;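 active = fluorescence ratio B-score at or below minus 3 SD of library scores, with starting-brightness B-score within 2 SD, cut at about -4.2 in these data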;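 also: channel flux triggered by added potassium and thallium sulfate stimulus; B-score of peak minus minimum fluorescence over baseline after thallium stimulus; more negative B-score means stronger Kir2.1 block with less thallium influx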
TRPC6 act: activates the mouse TRPC6 cation channel. Q61143. HEK293-TRPC6 membrane potential dye fluorescence; active compounds read high. B-score at 10 µM. 310,000 compounds, 0.13% hits;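 active = B-score of the integrated fluorescence ratio above library mean plus 3 SD, and starting fluorescence ratio within library mean plus 5 SD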;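 also: higher score means more depolarization so channel activation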
* = called active by the depositor; i = inactive.

SMILES	TRPC4 agonist	TRPC6 inh	TRPC4 block	TRPC4 PAM	Kir21 inh	TRPC6 act
CCN(CC)S(=O)(=O)c1cc(C(=O)n2cccn2)c(Cl)cc1Cl	i	i	i	i	-1.1	i
COc1ccc(CCNc2ncnc3c2nnn3Cc2ccccc2)cc1OC	i	i	i	i	2	i
CCCC(=O)NC(c1ccc(N(C)C)cc1)c1ccc2cccnc2c1O (stereo unspecified)	i	i	i	i	-0.24	i
CCCN(C(=O)COC(=O)COc1c(C)cccc1C)c1c(N)n(Cc2ccccc2)c(=O)[nH]c1=O	i	i	i	i	0.46	i
CCCN(CC#CC(O)(c1ccccc1)c1cccnc1)CCC (stereo unspecified)	i	i	i	i	-0.13	i
N#Cc1ccc(CN2C(=O)NC3(CCCCCC3)C2=O)cc1	i	i	i	i	-0.01	i
Cc1c(N)c(C(C)(C)C)cc(C(C)(C)C)c1[N+](=O)[O-]	i	i	-6*	i	-1.4	i
O=C(CCc1ccc(Oc2cc([N+](=O)[O-])cc([N+](=O)[O-])c2)cc1)N1CCCCCC1	75*	i	-6*	i	0.02	i
COc1ccc(S(=O)(=O)N2CCOCC2)cc1NC(=O)C1COc2ccccc2O1 (stereo unspecified)	i	i	i	i	1.6	i
Cc1ccccc1OCc1nnc(SCC(=O)O)n1-c1ccccc1	i	i	i	i	-0.07	i
COc1cc2c(cc1Cl)/C(=C\CCN(C)C)c1ccccc1S2	i	i	i	i	-11*	i
N=C(N=C(N)N)N1CCc2ccccc21	i	i	i	i	1.6	i
CCCOc1ccc(CSC2=NCCN2)cc1[N+](=O)[O-]	i	i	i	12*	1	i
COc1ccccc1-n1nnnc1SCC(=O)NCC1CCCO1 (stereo unspecified)	i	i	i	i	-2.2	i
Cn1c(NCc2ccccc2O)nc2ccccc21	i	i	-6*	i	0.96	i
O=C(CNCC1CCCCC1)Nc1ccc(N2CCCCC2)cc1	i	i	i	i	-0.22	i
COc1ccc(C(CNC(=O)c2oc3ccc(OC)cc3c2C)N2CCCC2)cc1 (stereo unspecified)	72*	i	i	i	-4.3	i
CS(=O)(=O)c1ccc(NC(=O)C2CC(=O)N(c3ccc4c(c3)OCCO4)C2)cc1 (stereo unspecified)	i	i	i	i	-0.03	i
CCCCN(C)C(=S)Nc1ccc2nc3n(c(=O)c2c1)CCCCC3	i	i	i	i	-0.7	i
Cc1nn(C(=O)CNS(=O)(=O)c2ccccc2)c(C)c1Sc1ccc(Cl)cc1	i	i	-7*	i	-0.96	i
COc1ccc(/C=N/NC(=O)c2ccncc2)cc1CSc1nc2ccccc2s1	i	i	i	i	0.02	i
O=[N+]([O-])c1cc([N+](=O)[O-])c2cccnc2c1Oc1ccccc1O	i	i	i	i	-8.9*	i
Cc1ccc2[nH]c(CN3CCC(CO)(CC4CCCCO4)CC3)c(C)c2c1 (stereo unspecified)	i	i	i	i	-0.08	i
Cc1ccc(OCC(=O)Nc2ccccc2N2CCOCC2)c(C)c1	i	i	i	i	-8.9*	i
CN(C)CCOc1cc(Cl)cc(Cl)c1	i	i	i	26*	0.8	i
SMILES	TRPC4 agonist	TRPC6 inh	TRPC4 block	TRPC4 PAM	Kir21 inh	TRPC6 act
COc1ccc(-c2nc3ccccn3c2NCc2ccc3c(c2)OCO3)cc1	i	-5.3*	i	i	-1.9	i
O=C(NCC1CCCN(Cc2ccc3nonc3c2)C1)c1cccc(C(F)(F)F)c1 (stereo unspecified)	i	i	i	i	-0.16	i
Cc1cccc(NC(=S)NCC(c2cccnc2)N(C)C)c1 (stereo unspecified)	103*	i	i	i	0.02	i
Cc1ccc2c(c1)c1c(n2CC(O)CNC2CCCCC2)CCCC1 (stereo unspecified)	i	i	i	i	-7.9*	i
CCc1cc(Cl)c(OC)c(C(=O)NC[C@@H]2CCCN2CC)c1O	70*	i	i	i	-0.17	i
Cc1ccc(/C=N/NC(=O)CNC(=O)c2cccs2)o1	i	i	i	i	-5.5*	i
O=C(c1ccoc1)N1CCCC(N2CCN(c3cccc(Cl)c3)CC2)C1 (stereo unspecified)	i	i	i	i	-0.1	i
CCCCN1/C(=C/c2ccc3ccccc3[n+]2CC)Sc2ccccc21	204*	i	i	i	-18	i
Cn1c(-c2cccc3ccccc23)n[nH]c1=S	102*	i	i	i	-0.19	i
CCOC(=O)C1CCN(c2c(C(=O)c3ccccc3)cnc3ccc(Cl)cc23)CC1	i	i	i	i	0.16	i
CC(NCCS(=O)(=O)c1ccc(Cl)cc1)c1cccc(Cl)c1 (stereo unspecified)	i	i	i	i	-13*	i
CC1CCN(CC(=O)Nc2ccc(S(=O)(=O)N3CCCCC3)cc2)CC1	i	i	i	i	-0.05	i
O=C(N/N=C/c1ccccc1[N+](=O)[O-])c1cnccn1	i	i	i	20*	0.02	i
O=C(CCC(=O)N(CC(=O)NC1CCCCC1)CC1CCCO1)Nc1nccs1 (stereo unspecified)	i	i	i	i	-0.02	i
COc1ccc(CCNC(=O)/C(C#N)=C/c2cccc(OCc3ccccc3)c2)cc1OC	i	i	i	i	-4.4*	i
COCCn1c(N)c(N(Cc2ccccc2)C(=O)C2=COCCO2)c(=O)[nH]c1=O	i	i	i	i	0.56	i
Cc1cccc(-c2csc(N)c2C(=O)OC(C)C)c1	i	i	-6*	i	-2.8	i
COC(=O)[C@@]12CCCCN1[C@H](c1ccc(-c3ccc(C(C)=O)cc3)cc1)[C@@H]1C(=O)N(C)C(=O)[C@@H]12	i	i	i	43*	-0.46	i
c1ccc(-c2noc(CN3CCCC(OCc4ccccn4)C3)n2)cc1 (stereo unspecified)	i	i	i	i	-0.67	i
CC1(C)CC(=O)C=C(NCC(O)c2ccccc2)C1 (stereo unspecified)	i	i	i	i	0.01	i
CCCCN1C2=NC(c3ccccc3)CN2c2ccccc21 (stereo unspecified)	i	i	-6*	i	-3.4	i
